From ChEMBL document CHEMBL1125520, “Improved brain delivery of AZT using a glycosyl phosphotriester prodrug” (1992)

What was measured:
Mus musculus [1] = assay: In Vivo detection in Mice plasma after oral administration of 58.33 mg/kg detected in the form of AZT phosphodiester 3 after 4 hr; format: functional, organism-based; set-up: dose 58.33 mg/kg
Method in brief: (§1)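 Male Swiss mice (18–20 g, six weeks old) given the test substance or vehicle ([…]) by gavage as a 3 mM solution (1.5 µmol/mouse). Aortic blood was collected into heparinized tubes at 0.5–48 h and centrifuged at 13000g for 10 min. Plasma was stored at -22 °C and analysed by HPLC. Three mice were used per time point, in triplicate. Values were not corrected for recovery.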

Mus musculus [2] = assay: In Vivo detection in Mice brains after oral administration of 58.33 mg/kg detected in the form of AZT after 8 hr; format: functional
Mus musculus [3] = assay: In Vivo detection in Mice plasma after oral administration of 58.33 mg/kg detected in the form of AZT phosphodiester 2 after 24 hr; format: functional, organism-based; set-up: dose 58.33 mg/kg; method in brief: as §1
Mus musculus [4] = assay: In Vivo detection in Mice plasma after oral administration of 58.33 mg/kg detected in the form of AZT after 24 hr; format: functional, organism-based; set-up: dose 58.33 mg/kg
Mus musculus [5] = assay: In Vivo detection in Mice brains after oral administration of 58.33 mg/kg detected in the form of AZT phosphodiester 3 after 1 hr; format: functional
Mus musculus [6] = assay: In Vivo detection of total AZT in Mice plasma after oral administration of 58.33 mg/kg after 2 hr; format: functional, organism-based; set-up: dose 58.33 mg/kg; method in brief: as §1
Mus musculus [7] = assay: In Vivo detection in Mice brains after oral administration of 58.33 mg/kg detected in the form of AZT phosphodiester 2 after 2 hr; format: functional
Mus musculus [8] = assay: In Vivo detection in Mice plasma after oral administration of 58.33 mg/kg detected in the form of AZT phosphodiester 2 after 48 hr; format: functional, organism-based; set-up: dose 58.33 mg/kg; method in brief: as §1
Mus musculus [9] = assay: In Vivo detection of total AZT in Mice plasma after oral administration of 41.63 mg/kg after 2 hr; format: functional, organism-based; set-up: dose 41.63 mg/kg; method in brief: as §1
Mus musculus [10] = assay: In Vivo detection in Mice plasma after oral administration of 41.63 mg/kg detected in the form of AZT phosphodiester 2 after 1 hr; format: functional, organism-based; set-up: dose 41.63 mg/kg
Mus musculus [11] = assay: In Vivo detection of total AZT in Mice brains after oral administration of 41.63 mg/kg after 2 hr; format: functional
Method in brief: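 Male Swiss mice (18–20 g) dosed orally with a 3 mM solution in […] vehicle; decapitated at 0.5–48 h. Brains were homogenized in acetonitrile-water (3:1), centrifuged at 6000g for 40 min at 4 °C, lyophilized, redissolved in water and filtered (0.45 µm). Reversed-phase C18 column-switching HPLC with diode-array detection; standard spiking; vehicle-fed controls. Three mice per point, triplicates.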

Mus musculus [12] = assay: In Vivo detection in Mice brains after oral administration of 41.63 mg/kg detected in the form of AZT 5`-P after 48 hr; format: functional
Mus musculus [13] = assay: In Vivo detection in Mice plasma after oral administration of 41.63 mg/kg detected in the form of AZT phosphodiester 2 after 8 hr; format: functional, organism-based; set-up: dose 41.63 mg/kg
Mus musculus [14] = assay: In Vivo detection in Mice plasma after oral administration of 41.63 mg/kg detected in the form of AZT after 48 hr; format: functional, organism-based; set-up: dose 41.63 mg/kg
Mus musculus [15] = assay: In Vivo detection of total AZT in Mice plasma after oral administration of 41.63 mg/kg after 1 hr; format: functional, organism-based; set-up: dose 41.63 mg/kg; method in brief: as §1

## CCCCCCCCCCCCCCCCOP(=O)(OCCO[C@H]1O[C@H](CO)[C@@H](O)[C@H](O)[C@@H]1O)OCC1OC(n2cc(C)c(=O)[nH]c2=O)CC1N=[N+]=[N-] (stereo not given in full)
Mus musculus [1]
  Plasma content: 0 nM ml-1
Mus musculus [2]
  Brain content: 2 nmol/g
Mus musculus [3]
  Plasma content: 0 nM ml-1
Mus musculus [4]
  Plasma content: 0 nM ml-1
Mus musculus [5]
  Brain content: 0 nmol/g
Mus musculus [6]
  Plasma content: 5.4 nM ml-1
Mus musculus [7]
  Brain content: 5.2 nmol/g
Mus musculus [8]
  Plasma content: 0 nM ml-1

## Cc1cn([C@H]2C[C@H](N=[N+]=[N-])[C@@H](COP(=O)(O)OCCO[C@H]3O[C@H](CO)[C@@H](O)[C@H](O)[C@@H]3O)O2)c(=O)[nH]c1=O
Mus musculus [9]
  Plasma content: 19.7 nM ml-1
Mus musculus [10]
  Plasma content: 5.2 nM ml-1
Mus musculus [11]
  Brain content: 26.2 nM ml-1
Mus musculus [12]
  Brain content: 48.5 nmol/g
Mus musculus [13]
  Plasma content: 0 nM ml-1
Mus musculus [14]
  Plasma content: 0 nM ml-1
Mus musculus [15]
  Plasma content: 43.5 nM ml-1
